From ChEMBL document CHEMBL1811881, “Development of 3-substituted-androsterone derivatives as potent inhibitors of 17β-hydroxysteroid dehydrogenase type 3” (Bioorg Med Chem, 2011)
Active and inactive are the calls of the source. The rule behind the calls is not given here.

Key:
[1] = target: T1, 17-beta-hydroxysteroid dehydrogenase type 3 (Homo sapiens) (UniProt P37058); assay: Inhibition of 17Beta-HSD3 expressed in homogenized HEK293 cells assessed as transformation of [14C]-4-androstene-3,17-dione into [14C]-testosterone in presence of NADPH at 0.01 uM; assay type: cell-based
T1 sequence (whole entry): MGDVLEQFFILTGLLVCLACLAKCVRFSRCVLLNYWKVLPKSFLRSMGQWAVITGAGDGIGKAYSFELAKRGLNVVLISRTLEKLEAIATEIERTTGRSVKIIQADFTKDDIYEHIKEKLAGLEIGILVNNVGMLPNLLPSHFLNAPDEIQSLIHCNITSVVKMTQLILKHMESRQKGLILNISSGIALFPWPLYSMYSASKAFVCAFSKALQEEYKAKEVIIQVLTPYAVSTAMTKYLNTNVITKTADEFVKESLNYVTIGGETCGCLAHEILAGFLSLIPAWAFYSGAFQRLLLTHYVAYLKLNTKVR
Method in brief: (§1)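 HEK-293 cells overexpressing 17β-HSD3 were briefly homogenized. The enzyme assay measured conversion of 50 nM [4-14C]-4-androstene-3,17-dione to [14C]-testosterone with NADPH in excess (5 mM). Inhibitor was dissolved in ethanol, and the ethanol-only control was used to derive % inhibition at each concentration. Error 10%.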

[2] = target: T1, 17-beta-hydroxysteroid dehydrogenase type 3 (Homo sapiens); assay: Inhibition of 17Beta-HSD3 expressed in homogenized HEK293 cells assessed as transformation of [14C]-4-androstene-3,17-dione into [14C]-testosterone in presence of NADPH at 0.1 uM; assay type: cell-based; method in brief: as §1
[3] = target: T1, 17-beta-hydroxysteroid dehydrogenase type 3 (Homo sapiens); assay: Inhibition of 17Beta-HSD3 expressed in homogenized HEK293 cells assessed as transformation of [14C]-4-androstene-3,17-dione into [14C]-testosterone in presence of NADPH at 1 uM; assay type: cell-based; method in brief: as §1
[4] = target: T1, 17-beta-hydroxysteroid dehydrogenase type 3 (Homo sapiens); assay: Inhibition of 17Beta-HSD3 expressed in intact HEK293 cells assessed as transformation of [14C]-4-androstene-3,17-dione into [14C]-testosterone in presence of NADPH at 1 uM after 1 hr incubation; assay type: cell-based
Method in brief: (§2)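 HEK-293 cells were grown in MEM with 10% FBS at 37 °C under 5% CO2, seeded at 200,000 cells/well, and transfected with 2 µg/well of a 17β-HSD3 expression plasmid. Intact cells then got 50 nM [4-14C]-4-androstene-3,17-dione plus inhibitor in ethanol (0.5% v/v) for 1 h. Radiolabelled steroids were extracted from the medium and quantified. Triplicate; % transformation was used to derive IC50.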

[5] = target: T1, 17-beta-hydroxysteroid dehydrogenase type 3 (Homo sapiens); assay: Inhibition of 17Beta-HSD3 expressed in intact HEK293 cells assessed as transformation of [14C]-4-androstene-3,17-dione into [14C]-testosterone in presence of NADPH at 0.1 uM after 1 hr incubation; assay type: cell-based; method in brief: as §2
[6] = target: T2, Androgen receptor (Mus musculus) (UniProt P19091); assay: Activation of androgen receptor in androgen-sensitive (AR+) mouse Shionogi cells assessed as stimulation of cell proliferation after 10 days at 1 uM relative to control
T2 sequence (whole entry): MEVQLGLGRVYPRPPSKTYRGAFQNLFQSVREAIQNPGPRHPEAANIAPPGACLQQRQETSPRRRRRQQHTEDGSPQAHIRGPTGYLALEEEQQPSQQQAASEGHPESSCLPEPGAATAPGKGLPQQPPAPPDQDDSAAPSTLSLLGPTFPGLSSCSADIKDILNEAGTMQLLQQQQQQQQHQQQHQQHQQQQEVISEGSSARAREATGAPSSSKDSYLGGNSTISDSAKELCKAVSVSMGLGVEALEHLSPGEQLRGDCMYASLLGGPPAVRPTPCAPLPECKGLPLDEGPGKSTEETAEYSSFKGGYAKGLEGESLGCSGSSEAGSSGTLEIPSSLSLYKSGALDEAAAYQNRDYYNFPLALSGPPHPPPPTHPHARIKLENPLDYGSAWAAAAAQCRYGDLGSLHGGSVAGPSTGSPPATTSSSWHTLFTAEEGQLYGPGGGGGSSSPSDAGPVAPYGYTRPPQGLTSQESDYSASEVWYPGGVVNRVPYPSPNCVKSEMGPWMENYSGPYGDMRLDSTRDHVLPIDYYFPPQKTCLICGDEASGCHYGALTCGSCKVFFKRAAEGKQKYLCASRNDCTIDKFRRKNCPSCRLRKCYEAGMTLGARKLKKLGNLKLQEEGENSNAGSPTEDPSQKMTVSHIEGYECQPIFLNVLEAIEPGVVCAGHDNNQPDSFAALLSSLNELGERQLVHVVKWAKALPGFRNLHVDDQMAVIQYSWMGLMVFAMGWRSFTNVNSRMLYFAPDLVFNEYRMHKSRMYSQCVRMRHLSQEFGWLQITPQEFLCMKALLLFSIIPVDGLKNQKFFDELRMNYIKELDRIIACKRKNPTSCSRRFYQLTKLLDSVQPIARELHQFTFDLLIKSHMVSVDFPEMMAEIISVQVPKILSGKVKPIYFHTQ
Method in brief: (§3)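 Androgen-sensitive (AR+) Shionogi cells. Inhibitors and reference compounds were each tested at 0.1 and 1.0 µM. Androgenicity is reported as % cell proliferation versus control, with basal proliferation set to 100%. DHT (0.1 µM) served as androgen reference and hydroxyflutamide as antiandrogen. Data are mean ± SEM of one experiment in triplicate.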

[7] = target: T3, 17-beta-hydroxysteroid dehydrogenase type 3 (Homo sapiens, UniProt P37058); assay: Inhibition of 17Beta-HSD3 expressed in intact HEK293 cells assessed as transformation of [14C]-4-androstene-3,17-dione into [14C]-testosterone in presence of NADPH after 1 hr incubation; assay type: cell-based; method in brief: as §2
T3 sequence (P37058 whole entry): T1 sequence (whole entry)

[8] = target: T2, Androgen receptor (Mus musculus); assay: Activation of androgen receptor in androgen-sensitive (AR+) mouse Shionogi cells assessed as stimulation of cell proliferation after 10 days relative to control; method in brief: as §3

Row | Compound | inhibition [1] [%] | inhibition [2] [%] | inhibition [3] [%] | inhibition [4] [%] | inhibition [5] [%] | Activity [6] | IC50 [7] [nM] | Activity [8]
1 | C[C@]12CC[C@](O)(CN3CCC(N4CCCCC4)CC3)C[C@@H]1CC[C@@H]1[C@@H]2CC[C@]2(C)C(=O)CC[C@@H]12 | 0 | 4 | 69 | 20 |  |  |  | 
2 | C[C@@H]1CN(S(=O)(=O)c2ccccc2C(F)(F)F)[C@@H](C)CN1C[C@@]1(O)CC[C@@]2(C)[C@@H](CC[C@@H]3[C@@H]2CC[C@]2(C)C(=O)CC[C@@H]32)C1 | 55 | 92 |  |  | 84 | inactive | 6 | 
3 | C[C@]12CC[C@](O)(Cc3ccccc3)C[C@@H]1CC[C@@H]1[C@@H]2CC[C@]2(C)C(=O)CC[C@@H]12 |  |  |  |  |  | 396% |  | 
4 | C[C@]12CC[C@](O)(CN3CCC(Cc4ccccc4)CC3)C[C@@H]1CC[C@@H]1[C@@H]2CC[C@]2(C)C(=O)CC[C@@H]12 | 40 | 82 | 90 | 52 |  |  |  | 
5 | CN(Cc1ccccc1)C[C@@]1(O)CC[C@@]2(C)[C@@H](CC[C@@H]3[C@@H]2CC[C@]2(C)C(=O)CC[C@@H]32)C1 | 28 | 79 | 89 | 92 | 48 |  |  | 
6 | CC(C)(O)C(=O)Nc1ccc([N+](=O)[O-])c(C(F)(F)F)c1 |  |  |  |  |  |  |  | inactive
7 | CCN(CC)C[C@@]1(O)CC[C@@]2(C)[C@@H](CC[C@@H]3[C@@H]2CC[C@]2(C)C(=O)CC[C@@H]32)C1 | 0 | 10 | 60 | 14 |  |  |  | 
8 | C[C@]12CC[C@](O)(CN3CCN(c4ccccc4)CC3)C[C@@H]1CC[C@@H]1[C@@H]2CC[C@]2(C)C(=O)CC[C@@H]12 | 13 | 78 | 89 | 68 |  |  |  | 
9 | C[C@]12CC[C@@]3(C[C@@H]1CC[C@@H]1[C@@H]2CC[C@]2(C)C(=O)CC[C@@H]12)CN(CCC(CN1CCOCC1)OC(=O)C1CCCCC1)C(=O)O3 (stereo partly drawn) |  |  |  |  |  |  | 51 | inactive
10 | C[C@]12CC[C@](O)(CN3CCCCC3)C[C@@H]1CC[C@@H]1[C@@H]2CC[C@]2(C)C(=O)CC[C@@H]12 | 9 | 19 | 69 | 23 |  |  |  | 
11 | CCCCN(CCCC)C[C@@]1(O)CC[C@@]2(C)[C@@H](CC[C@@H]3[C@@H]2CC[C@]2(C)C(=O)CC[C@@H]32)C1 | 13 | 70 | 85 | 90 | 53 |  |  | 
12 | C[C@]12CC[C@@]3(C[C@@H]1CC[C@@H]1[C@@H]2CC[C@]2(C)C(=O)CC[C@@H]12)CN(Cc1ccccc1)C(=O)O3 | 21 | 86 | 93 |  | 44 | inactive |  | 
13 | C[C@@H]1CN(Cc2cccc(C(F)(F)F)c2)[C@@H](C)CN1C[C@@]1(O)CC[C@@]2(C)[C@@H](CC[C@@H]3[C@@H]2CC[C@]2(C)C(=O)CC[C@@H]32)C1 | 31 | 89 |  | 78 |  |  |  | 
14 | C[C@]12CC[C@](O)(CN3CCN(Cc4ccccc4)CC3)C[C@@H]1CC[C@@H]1[C@@H]2CC[C@]2(C)C(=O)CC[C@@H]12 | 35 | 72 | 90 | 80 | 37 |  |  | 
15 | CCN(Cc1ccccc1)C[C@@]1(O)CC[C@@]2(C)[C@@H](CC[C@@H]3[C@@H]2CC[C@]2(C)C(=O)CC[C@@H]32)C1 | 42 | 85 | 90 | 94 | 86 | 314% |  | 
